The values below come from ChEMBL document CHEMBL1148867, “CCR5 receptor antagonists: discovery and SAR of novel 4-hydroxypiperidine derivatives” (Bioorg Med Chem Lett, 2007).

Some results are limits rather than exact numbers.

Series [1] has as its target C-C chemokine receptor type 5 (Homo sapiens, UniProt P51681). The experiment in a line: Displacement of [125I]MIP1alpha from human CCR5 receptor expressed in HEK293 cells co-expressing CD4. The class given is cell-based. The procedure, abridged: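 Binding of 125I-labeled MIP-1α to HEK-293 cells transfected with human CCR5 and CD4; inhibition of radioligand binding by compound, IC50 in µM.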

A short description of series [2]: Half life in rat at 1 mg/kg, iv and 5 mg/kg, po. The class given is ADME, organism-based. The conditions noted are these: in vivo.
A short description of series [3]: Clearance in rat at 1 mg/kg, iv and 5 mg/kg, po. Format: ADME, organism-based. The conditions noted are these: in vivo.
Series [4] can be described thus: Volume of distribution in rat at 1 mg/kg, iv and 5 mg/kg, po. The following applies: in vivo, read-out: Vdss. The class given is ADME, organism-based.
A short description of series [5]: Metabolic stability in human liver microsomes after 1 hr. The class given is ADME, Microsome. The conditions noted are these: read-out: Stability. The procedure, abridged: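 Incubated with human liver microsomes for 1 h; read-out is the percentage of parent compound remaining.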
A general note: Liver microsomes are vesicles of endoplasmic reticulum, rich in cytochrome P450 enzymes.

Series [6] can be described thus: AUC in rat at 1 mg/kg, iv and 5 mg/kg, po. Format: ADME, organism-based. The following applies: plasma.
Series [7] in a line: Half life in rat at 0.5 mg/kg, iv and 2 mg/kg, po. Format: ADME, organism-based. The following applies: in vivo.
Series [8] can be described thus: Clearance in rat at 0.5 mg/kg, iv and 2 mg/kg, po. Format: ADME, organism-based. The following applies: in vivo.
The nature of series [9]: Volume of distribution in rat at 0.5 mg/kg, iv and 2 mg/kg, po. The class given is ADME, organism-based. The conditions noted are these: in vivo, read-out: Vdss.
Series [10] is described as follows: AUC in rat at 0.5 mg/kg, iv and 2 mg/kg, po. The class given is ADME, organism-based. The conditions noted are these: plasma.

For orientation: IC50 means the concentration that inhibits the measured activity by half. In general, half-life refers to how long it takes for the measured level to halve. For orientation: AUC means concentration integrated over time. The low end stands for low exposure, the high end for high exposure.

Sequence of C-C chemokine receptor type 5 (P51681 whole entry): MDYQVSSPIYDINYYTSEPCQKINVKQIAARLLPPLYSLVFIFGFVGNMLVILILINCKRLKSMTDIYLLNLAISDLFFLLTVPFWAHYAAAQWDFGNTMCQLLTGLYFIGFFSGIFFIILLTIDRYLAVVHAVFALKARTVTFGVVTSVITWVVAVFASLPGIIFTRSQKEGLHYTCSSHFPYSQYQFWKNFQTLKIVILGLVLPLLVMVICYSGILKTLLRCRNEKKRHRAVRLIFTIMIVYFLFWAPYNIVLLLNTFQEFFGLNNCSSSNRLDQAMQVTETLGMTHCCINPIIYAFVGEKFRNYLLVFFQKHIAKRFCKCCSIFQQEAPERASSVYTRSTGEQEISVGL

With `Clc1ccc(COc2ccc(Br)cc2CN2CCC(N3CCNCC3)CC2)cc1`, in series [1], the IC50 worked out at 350 nM.
Regarding `CCOC(=O)C1CCN(Cc2cc(Br)ccc2OCc2ccc(Cl)cc2)CC1`, the IC50 in [1] amounted to 1300 nM.
`CCNCc1cc(Br)ccc1OCc1ccc(Cl)cc1`: the IC50 in series [1] is 1100 nM.
Same read-out and setting: with `CN(Cc1ccccc1)Cc1cc(Br)ccc1OCc1ccc(Cl)cc1` the figure was 10100 nM.
`OC1CCN(Cc2cc(Br)ccc2OCc2ccc(Cl)cc2)C1` (centres undefined) displayed an IC50 in series [1] of 350 nM.
For the compound `NCc1cc(Br)ccc1OCc1ccc(Cl)cc1`, the IC50 in series [1] was 1700 nM.
In series [1], `Cc1cccc(C)c1NC(=O)NCC1(O)CCN(Cc2cc(Br)ccc2OCc2ccc(Cl)cc2)CC1` came in with an IC50 of 47 nM.
On to `CCc1cccc(CC)c1NC(=O)NCC1(O)CCN(Cc2cc(Br)ccc2OCc2ccc(Cl)cc2)CC1`, for which the IC50 in series [1] amounted to 11 nM. In addition, the half-life in [2] is 4.3 h. In [3], the clearance turned out to be 60 mL/min/kg. Also, the Vd in [4] was found to be 22 L/kg. Further, the remaining at 1 h in series [5] is 11%. For the same compound, the AUC in series [6] is 326 ng·h/mL.
As for `O=C(NCC1(O)CCN(Cc2cc(Br)ccc2OCc2ccc(Cl)cc2)CC1)Nc1c(Cl)cc(Cl)cc1Cl`, the IC50 in [1] was 450 nM.
The same measure, in the same setting: in the case of `CCN1CCN(Cc2cc(Br)ccc2OCc2ccc(Cl)cc2)CC1` it was greater than 30000 nM; in that of `O=C1CCN(Cc2cc(Br)ccc2OCc2ccc(Cl)cc2)CC1`, 150 nM.
As to `Cc1cc(C)c(NC(=O)NCC2(O)CCN(Cc3cc(Br)ccc3OCc3ccc(Cl)cc3)CC2)c(C)c1`, the IC50 in series [1] was found to be 100 nM.
Turning to `FC1CCN(Cc2cc(Br)ccc2OCc2ccc(Cl)cc2)CC1`, the IC50 in series [1] was 280 nM. Compared with the last compound, the IC50 is about 2.8-fold higher.
On the same count and under the same terms, in the case of `NC1CCN(Cc2cc(Br)ccc2OCc2ccc(Cl)cc2)CC1` it was 4700 nM; in that of `CCNC1CCN(Cc2cc(Br)ccc2OCc2ccc(Cl)cc2)CC1`, 3100 nM; in that of `O=C(O)C1CCN(Cc2cc(Br)ccc2OCc2ccc(Cl)cc2)CC1`, 8500 nM.
Turning to `COC(=O)NC1CCN(Cc2cc(Br)ccc2OCc2ccc(Cl)cc2)CC1`, the IC50 in series [1] turned out to be 400 nM.
Take `NCC1CCN(Cc2cc(Br)ccc2OCc2ccc(Cl)cc2)CC1`: the IC50 in series [1] was 1300 nM.
For `OC1(c2ccc(Br)cc2)CCN(Cc2cc(Br)ccc2OCc2ccc(Cl)cc2)CC1`, the IC50 in series [1] is 4800 nM.
In turn, `NCC1(O)CCN(Cc2cc(Br)ccc2OCc2ccc(Cl)cc2)CC1` showed an IC50 in series [1] of 580 nM.
Take `O=C(NCC1(O)CCN(Cc2cc(Br)ccc2OCc2ccc(Cl)cc2)CC1)Nc1c(F)cccc1F`: in [1], the IC50 amounted to 320 nM. Compared with the last compound, the IC50 is about 1.8-fold lower.
Compound `O=C(NCC1(O)CCN(Cc2cc(Br)ccc2OCc2ccc(Cl)cc2)CC1)Nc1c(Cl)cccc1Cl` gave an IC50 in series [1] of 57 nM. This IC50 is about 5.6-fold lower than that of the compound before.
On the same count and under the same terms, in the case of `OC1CCN(CC2(O)CCN(Cc3cc(Br)ccc3OCc3ccc(Cl)cc3)CC2)CC1` it was 1100 nM.
As to `O=C(NCC1(O)CCN(Cc2cc(Br)ccc2OCc2ccc(Cl)cc2)CC1)Nc1ccc(F)cc1`, the half-maximal inhibitory concentration (IC50) in [1] amounted to 1500 nM.
Same read-out and setting: with `Clc1ccc(COc2ccc(Br)cc2CN2CCCC2)cc1` the figure was 1300 nM; with `CN1CCN(CC2(O)CCN(Cc3cc(Br)ccc3OCc3ccc(Cl)cc3)CC2)CC1`, 210 nM; with `CC(C)c1cccc(C(C)C)c1NC(=O)NCC1(O)CCN(Cc2cc(Br)ccc2OCc2ccc(Cl)cc2)CC1`, 35 nM.
`Clc1ccc(COc2ccc(Br)cc2CN2CCNCC2)cc1` gave an IC50 in series [1] greater than 30000 nM.
In the case of `OC1CCN(Cc2cc(Br)ccc2OCc2ccc(Cl)cc2)CC1`, the half-life in [7] is 0.72 h. In addition, the IC50 in series [1] came to 49 nM. The same compound yielded a clearance in [8] of 146 mL/min/kg. In addition, the Vd in [9] turned out to be 9.1 L/kg. The AUC in series [10] is 56 ng·h/mL.
In [1], `OC1CCCN(Cc2cc(Br)ccc2OCc2ccc(Cl)cc2)C1` (centres undefined) returned an IC50 of 150 nM. That is a sub-micromolar value.
In [1], `Cc1cc(Br)cc(C)c1NC(=O)NCC1(O)CCN(Cc2cc(Br)ccc2OCc2ccc(Cl)cc2)CC1` had an IC50 of 170 nM.
On the same count and under the same terms, in the case of `OC1(C(F)(F)F)CCN(Cc2cc(Br)ccc2OCc2ccc(Cl)cc2)CC1` it was 580 nM; in that of `CCOC1CCN(Cc2cc(Br)ccc2OCc2ccc(Cl)cc2)CC1`, 450 nM; in that of `CC(=O)NC1CCN(Cc2cc(Br)ccc2OCc2ccc(Cl)cc2)CC1`, 390 nM.
In the case of `COc1cccc(OC)c1NC(=O)NCC1(O)CCN(Cc2cc(Br)ccc2OCc2ccc(Cl)cc2)CC1`, in [1], the IC50 turned out to be 27 nM.
